Laboratory results from ChEMBL document CHEMBL4513216, “Probing the Open Global Health Chemical Diversity Library for Multistage-Active Starting Points for Next-Generation Antimalarials” (ACS Infect Dis, 2020).

Test: Toxicity liver stage against HepG2, at 10uM
Type: cell-based
Set-up: test concentration 10 uM, cell line HepG2-A16-CD81EGFP
Conditions: human, HepG2-A16-CD81EGFP cells; read-out: INHIBITION
Method in brief: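 Uninfected HepG2-A16-CD81EGFP cells, 3 × 10^3 per well, 1536-well, plated on prespotted compound at 10 μM final, parasite-free screening media added to match infected plates; puromycin 10 μM positive, DMSO 0.5% negative; run in parallel with 48 h PbLuc assay at 37 °C, 5% CO2; viability by CellTiter-Glo luminescence, normalized to controls.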

SMILES	cytotoxicity at 10 µM
COc1ccnc(N2CCN(CC(=O)N3CCOCC3)CC2)n1	-7.37%
C[C@@H](NCc1cccc(Cl)c1)c1onc(-c2ccccc2)c1C(=O)O	-4.98%
O=C1N[C@@H]2CCN(C(=O)c3ccccc3)[C@@H]2C(=O)N1c1ccc(F)cc1	7.62%
O=C(NCc1ccco1)c1cccc(C(=O)NCc2ccco2)n1	5.7%
Cn1cc(-c2nnc3sc(C4CC4)nn23)cn1	-3.08%
CCCc1cc(=O)[nH]c2nnc(SCC(N)=O)n12	13.8%
CC1(C)OCC2(CO1)CN(C(=O)c1ccccc1Br)C2	-7.31%
NC1CCc2c(ccc(=O)n2Cc2ccncc2)C1 (stereo unspecified)	-4.16%
CC1c2ncc(COCC3CCCC3)n2CCN1S(=O)(=O)N(C)C (stereo unspecified)	14.6%
O=C(CCO)N1CCC2(CCc3ccc(-c4ccoc4)cc32)CC1	16.1%
Cn1cccc1C(=O)N1CCCC2(CCCN2S(C)(=O)=O)C1 (stereo unspecified)	6.28%
Cc1cnc(N2CCC3(CC2)CC(NS(C)(=O)=O)CO3)nc1 (stereo unspecified)	2.87%
Cn1cc(N2CC3(CCN(S(C)(=O)=O)C3)CC2=O)cn1 (stereo unspecified)	9.04%
Cc1ccc(C)c(C(NC(=O)C2CC2)c2cccnc2)c1 (stereo unspecified)	-3.5%
CC(NC(=O)N1CCN(c2ccc(Cl)cc2)CC1)C(=O)N1CCSCC1 (stereo unspecified)	25.4%
CNC(=O)C1Cn2ccnc2C2(CCN(CCF)CC2)O1 (stereo unspecified)	-12.6%
Cc1cc(C(F)(F)F)nn1CCCNC(=O)C1CCN(S(C)(=O)=O)CC1	-4.56%
Cc1cc(C(=O)Nc2cnn(CC(F)(F)F)c2)nc(N(C)C)n1	-2.89%
O=C(COCc1nc(-c2ccncc2)no1)N1CCOCC1	-7.08%
COc1ccccc1NC(=O)c1cnc(C2CCN(C(C)=O)C2)nc1C (stereo unspecified)	6.42%
Cc1ccc2nc(C(=O)N(C)[C@@H]3CC[C@@H](N4CCCC4)[C@@H]3O)cn2c1	1.67%
CC(=O)N1CCN(c2ccnc(C)n2)CC(COc2ccccc2)C1 (stereo unspecified)	-6.16%
CCc1cc(C(=O)N2CCCC2c2nc(O)cc(CC)n2)on1 (stereo unspecified)	-7%

SMILES	cytotoxicity at 10 µM
O=C(CS(=O)(=O)Cc1csc(-c2ccc(F)cc2)n1)NCC1CC1	-3.06%
Nc1cccnc1N1CCC(O)CC1	2.3%
O=C(NCc1cc(-c2ccccc2)no1)NCC1CCCO1 (stereo unspecified)	-3.01%
Cc1cc(C)cc(NCCC(=O)NC2CCCCC2)c1	7.61%
CCCS(=O)(=O)NCC(O)c1c(Cl)cccc1Cl (stereo unspecified)	7.52%
Cc1ccc(N2CCCN(C(=O)CCc3ccsc3)CC2)nn1	-2.22%
CN1CCN(CCOc2ccc(NC(=O)c3cnc[nH]3)cc2)CC1	0.71%
Cc1ccc(CC(NC(=O)Cn2cnnn2)c2ccccn2)cc1 (stereo unspecified)	1.72%
Cc1ncccc1C(=O)NC1CC(=O)N(CC(F)(F)F)C1 (stereo unspecified)	1.2%
COc1ccc(-c2nc(CCNC(=O)NCC3CCOC3)co2)cc1 (stereo unspecified)	-3.1%
COC(=O)N1CCCC(NC(=O)NCc2csc(C)n2)C1 (stereo unspecified)	3.93%
CCCNC(=O)Cn1c(C)nn(C(C)(C)C)c1=O	4.62%
Cc1ccc(-n2cnnn2)cc1NCC(=O)Nc1ccccc1Cl	7.95%
CS(=O)(=O)NC1CCN(C(=O)c2ccc3ccccc3c2)C1 (stereo unspecified)	-9.14%
CC(C)Cc1cc(NC(=O)c2ccc3[nH]nnc3c2)n(C)n1	-7%
CN(C)c1nccc(CNC(=O)NCc2ccco2)n1	-2.48%
CCN1CCN(Cc2nc(C)no2)CC1	0.978%
O=C(NCc1ccon1)N1CCC(n2ccc(C(F)(F)F)n2)CC1	-0.0817%
O=C(NCc1cccnc1)NC1CCCN(c2ncccn2)C1 (stereo unspecified)	-2.5%
Cc1cnn(CC2CCCN2C(=O)CCc2c(C)nn(C)c2C)c1 (stereo unspecified)	0.407%
COCC(O)CNC(=O)Nc1c(F)cc(F)cc1-c1ccccc1 (stereo unspecified)	-4.17%
COc1ccc(C(C)NC(=O)NCCNc2ccccn2)c(OC)c1 (stereo unspecified)	0.00455%
CCOCc1ccccc1NC(=O)NCC(C)(O)c1cccs1 (stereo unspecified)	-0.966%

SMILES	cytotoxicity at 10 µM
CC(=O)N1Cc2ccccc2CC1C(=O)Nc1ccc(N(C)C)cn1 (stereo unspecified)	-1.92%
CCCOC1CCCN(C(=O)c2csc(S(N)(=O)=O)c2)C1 (stereo unspecified)	-5.45%
COc1ccccc1C1(CNCc2ccc([S+](C)[O-])cc2)CC1 (stereo unspecified)	7.56%
COc1ccc(C)cc1C(C)NCc1cnnn1C (stereo unspecified)	0.211%
Cc1csc(C(C)(C)NCC(=O)N2CCCC(C(N)=O)C2)n1 (stereo unspecified)	5.73%
Cc1ccn(-c2ccc(NCc3ccnc(N4CCCCC4)c3)nn2)n1	-0.715%
Cc1noc(C2CCN(C(=O)c3c(C)noc3C)CC2)n1	5.65%
CN(C)C(=O)CNC(=O)c1cc(Br)c2c(c1)OCCO2	16.4%
COc1ccc(-n2cnnc2SCC(C)(C)O)cn1	13.5%
Cc1cc(CN(C)C(=O)NC(C)c2nncn2C)no1 (stereo unspecified)	8.79%
CC(C)c1nc2n(n1)CC(NCc1ccncc1)CC2 (stereo unspecified)	-13.9%
COCCN1CCO[C@@H]2CN(C(=O)c3ccc4[nH]ccc4c3)CC[C@@H]2C1	-110%
O=C(c1ccco1)N1CC[C@@H](N2CCOCC2)[C@@H]1Cc1ccccc1	-77%
CN(C)Cc1nnc2n1CCN(Cc1ccccn1)CC2	2.05%
Cc1nccc([C@@H]2C[C@@H]3CCN(Cc4ccco4)C[C@H]3O2)n1	-2.61%
CC(C)c1cc(C(=O)N2CCN(C)[C@@H]3CS(=O)(=O)C[C@@H]32)no1	4.14%
CC(=O)N1CCCN(C(=O)Nc2ccccc2N2CCOC2=O)CC1	0.334%
Cc1cc(C)n(CCCN(C)C(=O)C2COc3ccccc3C2)n1 (stereo unspecified)	-5.95%
COCCn1cnnc1CN(C)c1nc(N)ncc1C	-7.85%
COCC(=O)N1C[C@H]2CNC[C@@]2(C(=O)NCc2nc(C)cc(C)n2)C1	14.7%
O=C(NCCCO)C1(N2CCCCC2)Cc2ccccc2C1	-3.07%
O=C(O)C1(n2ccc(-c3ccco3)n2)CCN(Cc2cccnc2)CC1	-131%
CC(C)S(=O)(=O)N1CCC(Cc2cccc(C(=O)O)c2)C1 (stereo unspecified)	1.31%

SMILES	cytotoxicity at 10 µM
Cc1cc(CN2CCC(C(=O)O)(n3ccc(-c4ccco4)n3)CC2)on1	-131%
COc1nc(C)c(C(=O)N2CCc3[nH]nc(C4CCCC4)c3C2)s1	7.51%
Cc1ccc(C2CC(=O)NCc3nc(N)sc32)cc1C (stereo unspecified)	-8.47%
Cc1cnn(CC(=O)N2CCC3(CCC(=O)N(CCCO)C3)CC2)c1	-9.44%
Cc1nccn1CCC1CCCCN1Cc1ccc(O)cc1Cl (stereo unspecified)	-4.23%
Cc1noc(C)c1CCNc1nccc(CCC(F)(F)F)n1	-158%
CCC(CO)n1cnc2scc(C)c2c1=O (stereo unspecified)	-7.37%
CN(Cc1ccoc1)C(=O)C1CC(=O)N(Cc2ccncc2)C1 (stereo unspecified)	-0.766%
Cc1ccc(NCCCc2c(C)noc2C)nn1	8.12%
Cn1nccc1CNC(=O)Cn1nc(C(F)(F)F)cc1C1CC1	-6.36%
NC(=O)C1(CCCc2cccnc2)CCCN(c2ncccn2)C1 (stereo unspecified)	3.61%
Cc1nccn1C1CCCN(C(=O)CCOCC(F)(F)F)C1 (stereo unspecified)	-11.4%
CCn1ccnc1CN1CCN(CC(O)c2ccc(OC)cc2)CC1 (stereo unspecified)	-15.1%
CNc1snc(C)c1C(=O)N1CCC(Nc2ccc(C)nn2)CC1	-8.27%
Cc1ccc(NC2CCN(C(=O)c3c(C)nn(C)c3Cl)CC2)nn1	-11.6%
CSCCCN1CCCC1c1noc(C(C)C)n1 (stereo unspecified)	-12.5%
CC(NC(=O)CCc1ccsc1)c1ccc2c(c1)NC(=O)CO2 (stereo unspecified)	-6.16%
COc1ccc(C2CCCCCN2CCCNS(C)(=O)=O)cc1 (stereo unspecified)	-6.07%
Cc1csc(N2CCN(C(=O)c3c(C)oc(C)c3C)CC2)n1	-14%
CC(=O)NC1CCCN(C(=O)NCc2ccc(-n3cccn3)cc2)C1 (stereo unspecified)	-11.8%
O=C(NCCc1coc(-c2ccc(F)cc2)n1)NC1CC1	-3.24%
Cc1cc(OCC(=O)N2CCCC(c3nc(C)c(C)s3)C2)no1 (stereo unspecified)	-16.4%
Cc1nc(C(=O)N2CCCC2c2c(C)nn(C)c2Cl)ccc1C#N (stereo unspecified)	-12.8%

SMILES	cytotoxicity at 10 µM
CCOC(=O)C1CCN(Cc2csc(-c3ccc(C)o3)n2)CC1	-11.4%
CC(C)c1nc2n(n1)CC(NCc1nc(-c3ccccn3)no1)CC2 (stereo unspecified)	-5.08%
COc1c(C2CCCN2C(=O)c2ccnc(N(C)C)c2)c(C)nn1C (stereo unspecified)	1.9%
Cc1ccccc1C(=O)N1CCOCC1CN(C)C (stereo unspecified)	-2.1%
CN1CCC(CN2CCC3(CCCN(Cc4ccoc4)C3)C2=O)CC1 (stereo unspecified)	-12.9%
Cc1ccc(C(=O)N2CCN3C[C@H](Oc4cccc(F)c4)C[C@H]3C2)cn1	11.2%
COCc1cncc2c1CCN(Cc1cccs1)C2	-0.95%
O=C(Cc1ccccc1)N1CCC2(CCN2Cc2ccc(F)cc2)C1 (stereo unspecified)	2.17%
O=C1[C@H]2CN(C(=O)[C@H]3CCCO3)C[C@H]2CN1CCN1CCCC1	-3.66%
CN(Cc1cncnc1)Cc1cn2c(n1)CN(C1CCOC1)CC2 (stereo unspecified)	-9.36%
CN(Cc1ccco1)[C@@H]1CN(Cc2ccccn2)C[C@@H]2CCCO[C@@H]21	0.34%
CC(C)OCc1ncn2c1CN(CCO)CCC2	8.37%
Cc1cc(CN2C[C@H]3CCC[C@@]3(COCc3csc(C)n3)C2)no1	11.6%
O=C(N1CCOCC1)N1CCc2ncnc(Oc3cccnc3)c2CC1	-0.82%
CN(C)[C@@H]1CCN(C(=O)C2CCOCC2)[C@H]1Cc1ccncc1	1.72%
CCN1CC(=O)NCC12CCN(C(=O)c1ccco1)C2 (stereo unspecified)	-2.86%
O=C(c1cccc(F)c1)N1CCC2(CC1)CC(N1CCOCC1)C2	-8.02%
COCCN1CCN(S(=O)(=O)C2CC2)Cc2ccc(C)nc21	3.38%
O=C1C[C@@H]2CC[C@H](CN1)N2C(=O)CCCc1ccc(Cl)cc1	-7.05%
